Experimental data from different studies.
Target: Mitogen-activated protein kinase 3 (MAPK3, Homo sapiens, UniProt P27361)

Structure (SMILES)	effect on	method	tested at	remaining binding [%]
FC(F)(F)Oc1cccc(-c2cnc3ccc(-c4ccncc4)nn23)c1	cell-free assay	competition with immobilised ligand	5 µM	88
Cc1cnn2ncc(-c3ccnc(N(C)C)n3)c2c1	binding		1 µM	100
O=C(c1ccc(Nc2ncc(Cl)c(-c3ccc(Cl)s3)n2)cc1)N1CCC(N2CCCC2)CC1	binding	competition with immobilised ligand	1 µM	98
COc1cccc(CNC(=O)c2nc3scc(COCc4ccc(C(=O)O)cc4)c3c(=O)[nH]2)c1	cell-free assay	competition with immobilised ligand	1 µM	100
O=C(NCCCN1CCOCC1)c1ccc(Nc2ncc(Cl)c(-c3ccc(Cl)s3)n2)cc1	binding	competition with immobilised ligand	1 µM	100
c1cncc(-c2cccc(Nc3nccc(NC4CCCCC4)n3)c2)c1	binding	competition with immobilised ligand	10 µM	100
C[C@@H](c1cccc(C#N)c1)n1cc(Cl)cc(C(N)=O)c1=N	cell-free assay	competition with immobilised ligand	1 µM	100
C[C@@H]1CCN(c2nccc(-c3cnn4ncccc34)n2)C1	binding		1 µM	83
Nc1ncc2c(n1)-c1c([nH]c3ccc(C#CC4CC4)cc13)CCCC2	binding	competition with immobilised ligand	1 µM	100
c1cnn2ncc(-c3ccnc(N4CCC45COC5)n3)c2c1	binding		1 µM	94
Cc1cnc(Nc2ccc(C(=O)N3CCC(N4CCCC4)CC3)cc2)nc1-c1cc2ccccc2s1	binding	competition with immobilised ligand	1 µM	100
COc1cnc(Nc2cccc(S(N)(=O)=O)c2)nc1N1CCN(c2ccccc2)CC1	binding	competition with immobilised ligand	1 µM	100
C[C@@H]1CN(c2ccc3ncc(-c4ccc5[nH]nc(C6CC6)c5c4)n3n2)C[C@H](C)O1	binding	competition with immobilised ligand	0.5 µM	100
O=C(NCC1CCOCC1)c1n[nH]cc1NC(=O)c1c(F)cccc1F	binding	competition with immobilised ligand	1 µM	100
COCCOc1nc(-c2ccc(Cl)nc2)nc2c1CN(C(=O)c1ncn3ccccc13)CC2	cell-free assay	competition with immobilised ligand	0.1 µM	89
N[C@@H]1CCN(c2nccc(-c3cnn4ncccc34)n2)C1	binding		1 µM	91
N#Cc1ccc(Nc2ccc3[nH]c(=O)[nH]c3c2)c(Cl)c1	cell-free assay	competition with immobilised ligand	1 µM	95
COc1ccnn2ncc(-c3ccnc(N(C)C)n3)c12	binding		1 µM	92
COc1cnc(Nc2cccc(S(N)(=O)=O)c2)nc1N1CCN(c2ccccc2)C(=O)C1	binding	competition with immobilised ligand	1 µM	100
c1ccc(N2CCN(Cc3nc4ccccc4[nH]3)CC2)nc1	binding	competition with immobilised ligand	1 µM	100
CN(C)c1nccc(-c2cnc3ncccn23)n1	binding		1 µM	100
Cc1c(NC(=O)c2cc(C(N)=O)nc3cc(F)ccc23)c(C(F)(F)F)nn1Cc1ccc(C(C)(C)C)cc1	cell-free assay	competition with immobilised ligand	1 µM	100
N#Cc1ccccc1CSc1nnc2c(n1)[nH]c1ccccc12	binding	competition with immobilised ligand	10 µM	89
CN(C)c1ncc(F)c(-c2cnn3ncccc23)n1	binding		1 µM	91
CO[C@@H](C)c1c(Nc2ccc([C@H](N(C)C(=O)C3CCS(=O)(=O)CC3)C(F)(F)F)cc2)cnc2cc(Cl)nn12	cell-free assay	competition with immobilised ligand	1 µM	100
